The target of test [1] is T1, Peroxisome proliferator-activated receptor alpha (Homo sapiens) (UniProt Q07869).
T1 sequence (whole entry): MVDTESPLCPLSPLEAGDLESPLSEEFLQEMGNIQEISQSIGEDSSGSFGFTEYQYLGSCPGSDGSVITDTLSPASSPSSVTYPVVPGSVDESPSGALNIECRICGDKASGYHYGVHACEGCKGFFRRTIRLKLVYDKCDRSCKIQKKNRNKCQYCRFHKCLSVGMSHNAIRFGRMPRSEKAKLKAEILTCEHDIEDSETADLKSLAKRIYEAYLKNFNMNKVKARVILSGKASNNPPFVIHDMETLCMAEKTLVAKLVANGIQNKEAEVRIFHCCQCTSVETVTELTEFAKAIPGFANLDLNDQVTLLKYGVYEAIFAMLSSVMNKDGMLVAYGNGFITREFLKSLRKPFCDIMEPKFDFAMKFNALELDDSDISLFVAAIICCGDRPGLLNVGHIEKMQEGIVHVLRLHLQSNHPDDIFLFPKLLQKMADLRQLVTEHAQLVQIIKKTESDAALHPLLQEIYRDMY
The test can be described thus: Activation of human PPARalpha ligand binding domain expressed in mouse Hepa 1-6 cells co-transfected with fused Gal4-DBD at 0.1 to 10 uM by luciferase reporter gene assay relative to control. The class given is cell-based. Summed up: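 Hepa 1-6 cells (MEM, 10% FCS, penicillin/streptomycin) transfected at 50–70% confluence using Metafectene with Gal4-hPPARα-LBD (0.001 µg plus 0.099 µg pBSK), 4xUAS-TK-Luc reporter and CMV-β-galactosidase. Six hours later, compound was added at 0.1, 1 and 10 µM. Lysis and luminometry after 18 h. Luciferase normalized to β-gal, expressed as fold induction over 0.1% DMSO vehicle. Triplicates, each measured in duplicate.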
(In general: A reporter such as luciferase makes a cellular process visible.)

Test [2] addresses T2, Peroxisome proliferator-activated receptor alpha (Homo sapiens, UniProt Q07869).
T2 sequence (Q07869 whole entry): T1 sequence (whole entry)
The test can be described thus: Displacement of fluorescent pan PPAR agonist form GST-tagged human PPARalpha ligand binding domain by FRET assay. The gist of the method: (§1)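 TR-FRET (LanthaScreen) competitive binding: purified GST-tagged PPAR LBD labelled with terbium anti-GST antibody, with a fluorescent pan-PPAR agonist tracer. Displacement was read as RFU over dose-response series in triplicate. IC50 came from a one-site sigmoidal fit. Reference ligands were GW7647 (PPARα) and L165041 (PPARδ).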

For test [3], the target named is T1, Peroxisome proliferator-activated receptor alpha (Homo sapiens). In words: Activation of human PPARalpha ligand binding domain expressed in mouse Hepa 1-6 cells co-transfected with fused Gal4-DBD at 10 uM after 18 hrs by luciferase reporter gene assay relative to GW-7647. The class given is cell-based. Summed up: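 Gal4-hPPARα-LBD/UAS-luciferase transactivation in Hepa 1-6 cells (Metafectene transfection, β-gal normalization). Compound at 10 µM was added 6 h post-transfection and read 18 h later. Activity is given as percent of the response to 30 nM GW7647. Triplicates measured in duplicate.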

The target of test [4] is T3, Peroxisome proliferator-activated receptor delta (Homo sapiens, UniProt Q03181).
T3 sequence (Q03181 whole entry): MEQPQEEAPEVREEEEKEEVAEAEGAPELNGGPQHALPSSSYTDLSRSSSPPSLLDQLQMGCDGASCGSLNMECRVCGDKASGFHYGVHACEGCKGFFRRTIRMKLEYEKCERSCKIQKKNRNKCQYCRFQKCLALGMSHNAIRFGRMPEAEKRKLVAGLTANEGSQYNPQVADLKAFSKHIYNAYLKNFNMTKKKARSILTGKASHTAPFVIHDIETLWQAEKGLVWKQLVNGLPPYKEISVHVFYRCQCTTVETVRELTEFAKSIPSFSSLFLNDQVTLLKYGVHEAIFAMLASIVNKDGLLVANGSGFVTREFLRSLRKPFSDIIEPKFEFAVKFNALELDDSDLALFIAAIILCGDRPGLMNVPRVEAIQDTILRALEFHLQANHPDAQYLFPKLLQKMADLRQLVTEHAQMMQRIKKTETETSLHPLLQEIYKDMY
The test can be described thus: Displacement of fluorescent pan PPAR agonist form GST-tagged human PPARdelta ligand binding domain by FRET assay. The gist of the method:
as §1

For test [5], the target named is T4, Peroxisome proliferator-activated receptor gamma (Homo sapiens) (UniProt P37231).
T4 sequence (whole entry): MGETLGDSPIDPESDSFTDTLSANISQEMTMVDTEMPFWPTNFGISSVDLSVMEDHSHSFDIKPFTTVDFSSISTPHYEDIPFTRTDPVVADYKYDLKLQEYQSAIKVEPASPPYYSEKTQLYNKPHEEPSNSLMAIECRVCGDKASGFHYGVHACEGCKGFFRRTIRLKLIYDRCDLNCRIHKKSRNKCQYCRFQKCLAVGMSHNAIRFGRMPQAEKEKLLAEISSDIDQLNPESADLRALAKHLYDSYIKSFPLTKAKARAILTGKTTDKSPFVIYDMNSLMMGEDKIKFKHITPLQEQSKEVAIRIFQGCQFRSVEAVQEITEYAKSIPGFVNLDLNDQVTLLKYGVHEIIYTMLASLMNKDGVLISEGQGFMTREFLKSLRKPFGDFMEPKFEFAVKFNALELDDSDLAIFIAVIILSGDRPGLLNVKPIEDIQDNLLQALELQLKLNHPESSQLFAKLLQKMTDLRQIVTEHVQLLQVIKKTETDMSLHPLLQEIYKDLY
The test can be described thus: Activation of human PPARgamma ligand binding domain expressed in MEF cells co-transfected with fused Gal4-DBD at 10 uM after 18 hrs by luciferase reporter gene assay relative to rosiglitazone. The class given is cell-based. Summed up:
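MEFs (DMEM, 10% calf serum) transfected with Gal4-hPPARγ-LBD, 4xUAS-TK-Luc and CMV-β-gal by Metafectene. Compound at 10 µM was added 6 h later and luciferase/β-gal read after 18 h. Activity is expressed as percent of the response to 1 µM rosiglitazone. Triplicates measured in duplicate.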

Test [6] deals with T5, Peroxisome proliferator-activated receptor gamma (Homo sapiens, UniProt P37231).
T5 sequence (P37231 whole entry): T4 sequence (whole entry)

Test [7] deals with T6, Peroxisome proliferator-activated receptor delta (Homo sapiens) (UniProt Q03181).
T6 sequence (whole entry): T3 sequence (Q03181 whole entry)
The test can be described thus: Antagonist activity at human PPARdelta ligand binding domain expressed in MEF cells co-transfected with Gal4-DBD assessed as reduction of L165041-induced transactivation response at 1 uM by luciferase reporter gene assay. The class given is cell-based. The gist of the method: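 MEFs transfected with Gal4-hPPARδ-LBD, UAS-luciferase reporter and CMV-β-gal. Starting 6 h post-transfection, cells were co-treated with 1 µM L165041 and a range of compound doses. After 18 h, β-gal-normalized luciferase was compared with the L165041 response. Triplicates measured in duplicate.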

pIC50: −log10 of the molar value. The source made the active and inactive calls. The calls are words filed in the database; no cut-off is given here.

What is called pIC50 is the negative decadic logarithm of the IC50, by convention in mol/L. A lower pIC50 goes with a high IC50.

For the molecule `CCOC(=O)N1CCc2c(sc(NC(=O)Cc3ccc(OC)cc3)c2C(=O)Nc2ccc(C(=O)OC)cc2)C1`, the result in test [1] was Active. In test [2], the pIC50 was 5.82. In addition, the Activity in test [3] was 40%.
Turning to `CCn1c(SCC(=O)Nc2ccc(C(=O)O)cc2)nnc1-c1cc2cccc(OC)c2o1`, in test [1], the result was Active. Further, the pIC50 is 6.00 in test [2] and 3.41 in test [4]. In test [3], this molecule yielded an Activity of 15%.
Regarding `CCOC(=O)C[C@H](C)NC(=O)c1csc(C2CCN(C(=O)c3c(F)cccc3Cl)CC2)n1`, the outcome in test [1] was Active. In addition, the Activity came to 15% in test [5] and 20% in test [3]. In test [6], the pIC50 is 4.36.
Turning to `O=C(O)c1ccc(COc2ccc3ccccc3c2/C=N/c2ccc(N3CCOCC3)cc2)cc1`, the result in test [1] was Active. The pIC50 in test [2] was 4.37; in test [4], 4.47. This molecule came in with an Activity in test [3] of 15%.
`COC(=O)c1ccc(NC(=O)C[C@H]2C(=O)N(c3cccc(OC)c3)C(=O)N2Cc2ccc(OC)cc2)cc1`: the outcome in test [1] and in test [7] was Active. In test [5], this molecule registered an Activity of 20%. The figures for the negative-log IC50 (pIC50) in test [6] and in test [4] were 4.89 and 5.14, respectively.

These data come from ChEMBL document CHEMBL1140169, “Discovery of novel PPAR ligands by a virtual screening approach based on pharmacophore modeling, 3D shape, and electrostatic similarity screening” (J Med Chem, 2008).
